High-throughput results as filed in PubChem.
In the library only some 5.8% were active in any assay of this set; here they are far more common.
Pf Dd2 inh: P. falciparum Dd2 growth inhibition. SYBR Green, 72 h; active compounds read low. activity change, % at 10 µM. actives 2.3% (n = 94,000); in the data active = activity change below about -80%; inconclusive = no clear call, values can overlap the other calls
T cruzi growth-1: blocks T. cruzi growth in NIH3T3 culture | T. cruzi beta-gal in NIH3T3, GalScreen luminescence, 90 h | inhibition, % at 8.34 µM | actives 5.9% (n = 77,000);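 active = mean inhibition above about 93%, with at least 55% of replicates each passing it, limit read from the data, passing the limit was not always enough; inconclusive = only one of those two conditions holds; inactive = neither condition holds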
KDM4C inh: blocks human GASC-1 (KDM4C) demethylase activity | AID 720574 | inhibition, % at 12.5 µM | Q9H3R0 | actives 0.15% (n = 96,000) | GST-KDM4C 2-372, H3K9me3 peptide, LANCE TR-FRET;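 active = mean replicate inhibition above about 25%, with at least 55% of replicates also reaching it, limit read from the data, passing the limit was not always enough; inconclusive = only one of those two conditions met; inactive = neither condition met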
Target sequence (Q9H3R0 2-372 limits assumed): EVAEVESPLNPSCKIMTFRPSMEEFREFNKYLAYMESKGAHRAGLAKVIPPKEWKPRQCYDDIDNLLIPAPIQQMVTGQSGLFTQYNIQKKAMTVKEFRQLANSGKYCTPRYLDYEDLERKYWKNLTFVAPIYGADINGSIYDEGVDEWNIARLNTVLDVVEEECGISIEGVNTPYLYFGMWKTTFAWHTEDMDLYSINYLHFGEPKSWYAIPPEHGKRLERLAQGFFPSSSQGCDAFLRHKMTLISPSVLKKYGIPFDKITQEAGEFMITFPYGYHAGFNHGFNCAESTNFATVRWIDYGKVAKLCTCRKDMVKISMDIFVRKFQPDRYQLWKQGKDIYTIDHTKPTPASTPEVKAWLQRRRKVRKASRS
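System: N-terminal GST-fused human GASC-1 (KDM4C) fragment, residues 2-372; amount: enzyme final amount 10 nM; incubation: reaction 30 min RT, detection step 1 h RT; medium: HEPES buffer, pH 7.5, plus ascorbate; technique: LANCE TR-FRET, Eu antibody, ULight-streptavidin, EDTA, ex 340 nm, em 618/671 nm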
IDH1 R132H inh: inhibitors of human IDH1 R132H | O75874 | IDH1 R132H reductase, diaphorase/resazurin fluorescence, 60 min | inhibition, % at 10 µM | actives 0.18% (n = 70,000) | AID 624101; in the data active = inhibition above about 34%; inconclusive = no clear call, values can overlap the other calls; inactive = below about 11%
Target sequence (O75874 whole entry R132H): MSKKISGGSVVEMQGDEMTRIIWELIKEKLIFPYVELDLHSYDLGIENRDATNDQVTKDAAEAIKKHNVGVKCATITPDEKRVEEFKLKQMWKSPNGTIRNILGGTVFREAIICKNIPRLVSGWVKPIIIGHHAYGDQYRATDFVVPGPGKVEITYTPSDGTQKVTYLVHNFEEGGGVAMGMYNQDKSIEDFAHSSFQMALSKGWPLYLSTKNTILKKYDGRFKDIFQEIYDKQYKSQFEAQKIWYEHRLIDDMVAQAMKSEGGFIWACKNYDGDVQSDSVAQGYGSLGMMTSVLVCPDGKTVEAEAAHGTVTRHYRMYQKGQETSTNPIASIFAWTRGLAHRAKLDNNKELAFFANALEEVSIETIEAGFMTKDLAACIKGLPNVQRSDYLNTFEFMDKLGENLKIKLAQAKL
T cruzi growth-2: blocks T. cruzi growth in NIH3T3 host cells. shares compounds with T cruzi growth-1. T. cruzi beta-gal in NIH3T3, GalScreen luminescence, 90 h. inhibition, % at 8.35 µM. actives 72% (n = 5,600). AID 651739;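 active = mean replicate inhibition above about 95% and at least 55% of replicates individually reaching it, limit read from the data; inconclusive = only one of the two criteria is met; inactive = neither criterion is met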
T cruzi growth-3: Trypanosoma cruzi proliferation inhibition; T. cruzi beta-gal in NIH3T3, GalScreen luminescence, 90 h; shares compounds with T cruzi growth-1; AID 651740; inhibition, % at 2.09 µM; actives 21% (n = 5,600);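 active = mean inhibition above about 95%, with at least 55% of replicates also reaching it, limit read from the data; inconclusive = meets just one of the two conditions; inactive = meets neither condition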
NIH3T3 tox: NIH/3T3 (mouse) viability loss; shares compounds with T cruzi growth-1; NIH/3T3 viability, CellTiter-Glo ATP luminescence, 90 h; cytotoxicity (signal decrease), % at 8.35 µM; actives 14% (n = 5,600);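 active = mean signal decrease across replicates above about 35% based on untreated-well scatter, with enough replicates individually passing, limit read from the data; inconclusive = no rule stated though some were filed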
NIH3T3 tox 2: kills mouse NIH/3T3 fibroblasts; shares compounds with T cruzi growth-1; NIH/3T3 viability, CellTiter-Glo ATP luminescence, 90 h; inhibition, % at 24.9 µM; actives 56% (n = 5,600);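 active = mean loss of cell viability signal at or above a set limit, and enough replicates individually reaching it; inconclusive = meets only the mean limit or only the replicate share; inactive = meets neither condition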
Of the large screens only hits and unclear results are named; the others gave an inactive call (follow-up assays come after a bar, where shown).

COc1cccc(-c2ccc([C@@H]3[C@H](CO)N4CCCCN(CC5CCOCC5)C[C@@H]34)cc2)c1	none (no result: KDM4C inh, IDH1 R132H inh)
Cc1cccc(S(=O)(=O)N2CCCCN3[C@H](CO)[C@@H](c4ccc(C#CC(C)C)cc4)[C@@H]3C2)c1	T cruzi growth-1 118 (no result: IDH1 R132H inh) | T cruzi growth-2 101 | T cruzi growth-3 98 | NIH3T3 tox inactive | NIH3T3 tox 2 49
CCCNC(=O)N[C@H]1C=C[C@H](CC(=O)NCCc2ccccc2)O[C@H]1CO	none
COc1cccc(C#Cc2ccc3c(c2)O[C@@H](CN(C)S(=O)(=O)c2ccccc2F)[C@@H](C)CN([C@H](C)CO)S3(=O)=O)c1	T cruzi growth-1 101 | T cruzi growth-2 106 | T cruzi growth-3 inactive | NIH3T3 tox inactive | NIH3T3 tox 2 inconclusive
C[C@H](CO)N1C[C@H](C)[C@H](CN(C)Cc2ccc(C(=O)Nc3ccccc3N)cc2)Oc2c(NC(=O)Nc3ccc4c(c3)OCO4)cccc2C1=O	none
Cc1noc(C)c1NC(=O)Nc1ccc2c(c1)C(=O)N(C)[C@@H]1CC[C@@H](CC(=O)N[C@H]3CCN(Cc4ccccc4)C3)O[C@@H]1CO2	T cruzi growth-1 106.9 (no result: IDH1 R132H inh) | T cruzi growth-2 inactive | T cruzi growth-3 inactive | NIH3T3 tox inactive | NIH3T3 tox 2 inactive
C[C@@H]1CCCCO[C@H](CN(C)S(=O)(=O)c2ccc(F)cc2)[C@H](C)CN([C@H](C)CO)C(=O)c2cc(NS(=O)(=O)c3ccccc3)ccc2O1	T cruzi growth-1 104 (no result: IDH1 R132H inh) | T cruzi growth-2 114 | T cruzi growth-3 inactive | NIH3T3 tox inactive | NIH3T3 tox 2 inactive
CN1[C@H](C(=O)NC2CCCCC2)[C@@H](CO)[C@@H]2Cn3c(ccc(-c4cccc(F)c4)c3=O)[C@@H]21	T cruzi growth-1 inconclusive (no result: IDH1 R132H inh) | T cruzi growth-2 inactive | T cruzi growth-3 inactive | NIH3T3 tox inactive | NIH3T3 tox 2 inactive
C[C@@H]1CCCCO[C@@H](CN(C)C(=O)Nc2ccc(C(F)(F)F)cc2)[C@@H](C)CN([C@H](C)CO)C(=O)c2cc(NC(=O)Nc3ccc4c(c3)OCO4)ccc2O1	none (no result: T cruzi growth-1)
CNC[C@@H]1Oc2ncc(C3=CCCC3)cc2C(=O)N([C@H](C)CO)C[C@@H]1C	none
CCN1[C@@H]2c3ccc(-c4ccc(F)cc4)c(=O)n3C[C@@H]2[C@@H](CO)[C@@H]1C(=O)NCc1ccncn1	none (no result: IDH1 R132H inh)
COc1ccccc1C#Cc1ccc2c(c1)O[C@H](CN(C)Cc1cccnc1)[C@@H](C)CN([C@@H](C)CO)S2(=O)=O	none (no result: T cruzi growth-1)
C[C@@H](NC(=O)C[C@H]1CC[C@H]2[C@@H](COC[C@@H](O)CN2Cc2ccc(C(F)(F)F)cc2)O1)c1ccccc1	T cruzi growth-1 inconclusive (no result: IDH1 R132H inh) | T cruzi growth-2 inactive | T cruzi growth-3 inactive | NIH3T3 tox inactive | NIH3T3 tox 2 inactive
Cc1noc(C)c1NC(=O)Nc1ccc2c(c1)C(=O)N(C)[C@@H]1CC[C@H](CC(=O)N[C@@H]3CCN(Cc4ccccc4)C3)O[C@H]1CO2	none (no result: IDH1 R132H inh)
OC[C@H]1[C@@H](c2ccc(-c3ccccc3)cc2)[C@H]2CN(Cc3cncnc3)CCCCN21	none (no result: IDH1 R132H inh)
CCS(=O)(=O)N1CCCCN2[C@H](CO)[C@@H](c3ccc(-c4ccccc4F)cc3)[C@@H]2C1	T cruzi growth-1 inconclusive (no result: IDH1 R132H inh) | T cruzi growth-2 103 | T cruzi growth-3 inactive | NIH3T3 tox inactive | NIH3T3 tox 2 inactive
C/C=C/c1ccc(C2[C@@H]3CN(C(=O)Nc4ccc5c(c4)OCO5)C[C@H]2N3)cc1 (stereo partly specified)	none (no result: T cruzi growth-1, IDH1 R132H inh)
C[C@H]1CCCCO[C@H](CN(C)S(=O)(=O)c2ccc(F)cc2)[C@@H](C)CN([C@@H](C)CO)C(=O)c2cc(NS(=O)(=O)c3ccc(F)cc3)ccc2O1	T cruzi growth-1 99 | T cruzi growth-2 110 | T cruzi growth-3 inactive | NIH3T3 tox inactive | NIH3T3 tox 2 inactive
COc1ccc(NC(=O)Nc2ccc3c(c2)C(=O)N([C@@H](C)CO)C[C@H](C)[C@H](CN(C)Cc2ccc(C(F)(F)F)cc2)OCCCC[C@@H](C)O3)cc1	T cruzi growth-1 96.0 | T cruzi growth-2 104.8 | T cruzi growth-3 101.9 | NIH3T3 tox inactive | NIH3T3 tox 2 inactive
CN(C)C(=O)c1ccc(-c2ccc([C@H]3[C@@H](CO)N4CCCCN(C(=O)C5CCCC5)C[C@H]34)cc2)cc1	T cruzi growth-1 102 (no result: KDM4C inh, IDH1 R132H inh) | T cruzi growth-2 105 | T cruzi growth-3 101 | NIH3T3 tox inactive | NIH3T3 tox 2 39
COc1ccc2c3c(n(C)c2c1)[C@H](CO)N(C(=O)Cc1ccccc1)CC31CCN(C(C)=O)CC1	none (no result: T cruzi growth-1, IDH1 R132H inh)
COc1ccc(NC(=O)Nc2ccc3c(c2)C(=O)N([C@@H](C)CO)C[C@@H](C)[C@H](CN(C)Cc2ccc(Cl)c(Cl)c2)OCCCC[C@H](C)O3)cc1	T cruzi growth-1 97 | T cruzi growth-2 99 | T cruzi growth-3 103 | NIH3T3 tox inactive | NIH3T3 tox 2 inactive
CCS(=O)(=O)Nc1ccc2c(c1)C(=O)N(C)[C@@H]1CC[C@H](CC(=O)NC)O[C@@H]1CO2	none (no result: IDH1 R132H inh)
CC=Cc1ccc2n(c1=O)C[C@@H]1[C@@H](CO)[C@H](C(=O)NCCCN(C)C)[C@H]2N1C(=O)c1ccccc1F (mixture of isomers)	T cruzi growth-1 active (no result: Pf Dd2 inh, IDH1 R132H inh) | T cruzi growth-2 inactive | T cruzi growth-3 inactive | NIH3T3 tox inactive | NIH3T3 tox 2 inactive
COc1cccc(NC(=O)N(C)C[C@@H]2Oc3ncc(C#Cc4ccc(F)cc4)cc3C(=O)N([C@H](C)CO)C[C@H]2C)c1	T cruzi growth-1 116.7 | T cruzi growth-2 108.1 | T cruzi growth-3 101.8 | NIH3T3 tox inactive | NIH3T3 tox 2 inactive
CN(C)C(=O)c1cccc(-c2ccc3c(c2)[C@@H]2[C@@H](CCN2C(=O)c2cnccn2)[C@H](CO)N3)c1	T cruzi growth-1 105.0 (no result: IDH1 R132H inh) | T cruzi growth-2 97.4 | T cruzi growth-3 inactive | NIH3T3 tox inactive | NIH3T3 tox 2 inactive
CCC(=O)N1CC[C@@H]2[C@H]1c1cc(-c3ccccc3F)ccc1N(C)[C@@H]2CO	T cruzi growth-1 100 (no result: IDH1 R132H inh) | T cruzi growth-2 104 | T cruzi growth-3 inactive | NIH3T3 tox inactive | NIH3T3 tox 2 inactive
CN(C)C(=O)c1ccc(-c2ccc([C@H]3[C@@H](CO)N4CCCCN(C(=O)C5CCCC5)C[C@@H]34)cc2)cc1	T cruzi growth-1 inconclusive (no result: KDM4C inh, IDH1 R132H inh) | T cruzi growth-2 110 | T cruzi growth-3 inactive | NIH3T3 tox inactive | NIH3T3 tox 2 inactive
O=C(C[C@H]1CC[C@H]2[C@@H](COC[C@@H](O)CN2CCC(F)(F)F)O1)NCc1ccc(Oc2ccccc2)cc1	T cruzi growth-1 107.8 (no result: Pf Dd2 inh, IDH1 R132H inh) | T cruzi growth-2 inactive | T cruzi growth-3 inactive | NIH3T3 tox 39.1 | NIH3T3 tox 2 inactive
